TAAR1 agonist: human TAAR1 agonists, primary screen, Fluo-8 calcium fluorescence, CHO RD-HGA16 cells; Trace amine-associated receptor 1 (Homo sapiens), Q96RJ0; vehicle wells 0%, saturating PEA agonist 100%; activation, % at 3 µM; 360,000 compounds, 0.99% hits; AID 624467, 2012;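 active = activation above the mean activation of all test compounds in the run plus 3 SD, cut at about 38% in these data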
Target sequence (Q96RJ0 whole entry, looked up): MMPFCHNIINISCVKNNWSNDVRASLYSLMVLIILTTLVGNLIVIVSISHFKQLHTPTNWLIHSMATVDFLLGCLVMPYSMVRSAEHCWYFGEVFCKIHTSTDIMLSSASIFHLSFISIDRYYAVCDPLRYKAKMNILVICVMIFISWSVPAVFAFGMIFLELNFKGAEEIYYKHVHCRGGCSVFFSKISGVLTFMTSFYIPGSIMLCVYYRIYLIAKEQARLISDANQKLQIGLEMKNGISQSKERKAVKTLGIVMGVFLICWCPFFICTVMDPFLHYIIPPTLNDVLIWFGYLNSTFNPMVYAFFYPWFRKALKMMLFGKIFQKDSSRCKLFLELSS
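Assay system: CHO-derived RD-HGA16 cells with stable Gα16 and human TAAR1; timing: 17-24 h seeding, 75 min 37 °C dye, 30 min RT; read-out: % activation from peak over basal fluorescence ratio, DMSO-to-PEA scaled; measured by: kinetic Fluo-8 calcium fluorescence; benchmarks: low control DMSO, high control PEA (EC100); doses: 3 µM single concentration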
OX1R antag-1: OX1R (HCRTR1) antagonists, primary screen, fluorescence, CHO/OX1R cells, Fluo-8 calcium, orexin A. Fluo-8 calcium fluorescence. 330,000 compounds, 0.43% hits. inhibition, % at 5 µM;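 active = inhibition above its plate's threshold, mean inhibition of all tested compounds on the plate plus 3 SD, cut at about 37% in these data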;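 also: 0% = orexin A challenge wells and 100% = SB-334867-A antagonist wells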
GalR3 antag: GalR3 antagonists in HEK293 cells, primary screen, cell-based, fluorescence readout. Galanin receptor type 3 (Homo sapiens), O60755. HEK293 GalR3-CNG cAMP membrane potential fluorescence; galR3 body fused to GalR1 C-terminus. inhibition, % at 3 µM. 360,000 compounds, 0.44% hits;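 active = inhibition above the screen-wide average plus 3 SD, cut at about 13% in these data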;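 also: forskolin and galanin both at EC90 stimulate the cells; cAMP rise reported by CNG channel membrane potential dye signal; 0% = forskolin plus galanin with DMSO and 100% = forskolin alone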
Target sequence (O60755 1-299 limits assumed): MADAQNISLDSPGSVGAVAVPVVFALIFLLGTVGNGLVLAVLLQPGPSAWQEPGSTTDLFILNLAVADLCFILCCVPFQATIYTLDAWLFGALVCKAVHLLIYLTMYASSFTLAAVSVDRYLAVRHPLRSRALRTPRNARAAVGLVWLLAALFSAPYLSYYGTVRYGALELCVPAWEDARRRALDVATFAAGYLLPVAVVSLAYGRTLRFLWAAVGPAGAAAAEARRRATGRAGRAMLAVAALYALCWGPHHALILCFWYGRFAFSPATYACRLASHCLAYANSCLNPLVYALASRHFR
CHO parental Ca: ATP-evoked calcium signal inhibitors, parental CHO, primary screen, counter-screen for OX1R antagonist project, cell-based, fluorescence, Fluo-8 calcium dye; parental CHO-K1, ATP-induced calcium, Fluo-8 fluorescence; inhibition, % at 5.6 µM; 330,000 compounds, 0.63% hits; AID 463079, 2010;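 active = inhibition above that plate's mean sample inhibition plus 3 SD, cut at about 26% in these data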;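 also: 0% = ATP-challenged DMSO wells and 100% = DMSO wells without ATP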
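Measured by: calcium-sensitive Fluo-8 fluorescence / Test system: CHO parental line / Controls: ATP-challenged DMSO wells low, unchallenged DMSO wells high / Measure: % inhibition / Compound: single nominal dose of 5.6 µM per compound / Replicates: single well per compound, no replicates / Reagent: ATP as calcium-mobilizing challenge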
TAAR1 antag: human TAAR1 antagonists, primary screen, Fluo-8 calcium fluorescence, CHO RD-HGA16 cells | Trace amine-associated receptor 1 (Homo sapiens), Q96RJ0 | antagonist | inhibition, % at 3 µM | 360,000 compounds, 1.5% hits | AID 624466, 2012;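 active = inhibition above a per-plate cutoff, the mean inhibition of test compounds on that plate plus 3 SD, cut at about 49% in these data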;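 also: 0% = DMSO plus EC80 beta-PEA response and 100% = DMSO alone without agonist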
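test system = CHO RD-HGA16 cells bearing hTAAR1 | replication = singlicate | controls = DMSO-only wells and EC80 β-PEA-stimulated wells | reagent = EC80 β-phenethylamine stimulus | read-out basis = percent inhibition of PEA-evoked calcium signal, max/basal emission ratio | schedule = seeding 17-24 h prior, 75-min 37 °C, 30-min RT dye loading | signal = kinetic Fluo-8 calcium fluorescence measurement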
OX1R antag-2: antagonists of human orexin 1 receptor (OX1R); Orexin/Hypocretin receptor type 1 (Homo sapiens), O43613; OX1R-expressing cells, FRET antagonist read-out; inhibition, % at 6.6 µM; 330,000 compounds, 1.8% hits; AID 485270, 2010; in the data active = inhibition mostly above about 38%, no sharp cut-off; inactive = mostly below about 40%;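 also: 0% = agonist challenge alone and 100% = reference antagonist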
GalR3 conf: GalR3 antagonist hit confirmation, cell-based, fluorescence, triplicate | shares compounds with GalR3 antag | HEK293 GalR3 CNG cAMP biosensor, membrane potential fluorescence; galR3 fused to GalR1 carboxy tail; challenged with forskolin and galanin at EC90 | inhibition, % at 3 µM | 1,600 compounds, 59% hits | AID 652245, 2013;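 active = inhibition above the primary screen's cutoff, the mean inhibition of all screened compounds plus 3 SD, cut at about 13% in these data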;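 also: 0% = forskolin plus galanin and 100% = forskolin alone with DMSO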
CNG parental: nonspecific cAMP agonists in parental HEK-CNG cells, counter-screen for GalR3 antagonist project, cell-based, fluorescence, high throughput; shares compounds with GalR3 antag; HEK293-CNG parental cells, cAMP membrane potential fluorescence; normalised: DMSO wells 0%, forskolin wells 100%; activation, % at 3 µM; 1,600 compounds, 10% hits; AID 652268, 2013; in the data active = activation above about 1.3%
* marks the source's active call; other numbers are inactive results; · = not tested or not shown. A selection: hits, their analogues and other compounds. The true share with any hit is near 4.2%.

SMILES	TAAR1 agonist	OX1R antag-1	GalR3 antag	CHO parental Ca	TAAR1 antag	OX1R antag-2	GalR3 conf	CNG parental
N#Cc1cc(-c2ccccc2)oc1NC(=O)c1ccco1	0	-26	29*	-9	15	20	16*	0
COc1cccc2sc3cc(NCc4ccc5c(c4)OCO5)ccc3c(=O)c12	10	-15	-6	-17	-8	23	·	·
CCOC(=O)N1C(=O)c2cc(OC)ccc2S1(=O)=O	18	0	-4	9	5	27	·	·
CN(C)S(=O)(=O)Oc1cccc(C(=O)Nc2ccc(Cl)cc2)c1	18	5	28*	22	26	53	51*	-1
O=C(O)c1ccnc(Cl)c1	4	6	-3	-2	12	2	·	·
COC(=O)c1sc(N2C(=O)C(O)=C(C(=O)c3ccc(C)o3)C2c2ccc(OC)c(OC)c2)nc1C (stereo not drawn)	0	·	36*	·	-43	·	7	0
Cc1cc(C)cc(OCC(O)CN2CCC(CN3C(=O)c4cccc5cccc(c45)C3=O)CC2)c1 (stereo not drawn)	39*	1	28*	17	0	18	21*	8.2*
COc1cc(-c2noc(C)c2C(=O)NCC[C@@H]2CCCN2C)cc(OC)c1OC	1	-14	-4	-8	-6	3	·	·
Cc1occc1-c1n[nH]c(=S)n1-c1ccccc1	0	-16	-3	-6	-14	3	·	·
S=c1[nH]ncn1/N=C/c1cccs1	0	0	-2	-2	-8	16	·	·
COc1cc(SC)ccc1C(=O)NC(C)C	-3	-11	-6	-17	-7	10	·	·
CCN(CC(=O)Nc1ccc2c(c1)OCCO2)C(=O)/C=C/c1ccc(F)cc1	-1	-17	13*	-13	17	3	28*	2.4*
CCOC(=O)C(NC(=O)CC)(Nc1sc(C)c(CC)c1C#N)C(F)(F)F (stereo not drawn)	1	-25	-11	-19	11	14	·	·
O=C(Cc1ccccc1)N/N=C/c1ccc([N+](=O)[O-])s1	31	-9	-3	-14	1	58	·	·
CCSc1nnc(Cn2c(=O)sc3ccccc32)n1C	2	2	·	-6	-7	3	2	0
Cc1ccc(-c2cc(C(=O)N3CCOCC3)c3cc(C)ccc3n2)cc1	12	-23	-7	0	38	42	·	·
O=C(Nc1ccc2ccccc2c1)c1ccc(Br)o1	-4	·	-4	·	7	·	·	·
Cc1onc(-c2ccccc2)c1-c1nc2ccccc2c(=O)o1	4	-11	16*	-3	1	10	13*	2.0*
O=C(Nc1ccccc1SC(=O)c1ccccc1)c1ccccc1	16	·	-5	·	15	·	·	·
CC(=O)Nc1ccc(NC(=O)CSc2nnc(-c3ccco3)o2)cc1	2	3	5	-11	-7	40	·	·
CNc1ccccc1C(C)(C)c1cc(-c2cccc([N+](=O)[O-])c2)no1	4	-22	-4	-6	-3	18	·	·
CC(C)CCNC(=O)Cc1c(C(=O)O)[nH]c2ccc(Cl)cc12	-1	-4	-2	-9	-6	27	·	·
Cn1cccc1/C=N/NC(=O)Cn1cnc2ccccc21	34	-11	-1	-9	-15	29	·	·
O=C(O)c1ccc(O)c(O)c1	0	-7	13*	-9	-16	2	4	0
C=CCSc1nc(N)c(C#N)c(-c2ccc(C)cc2)c1C#N	7	9	-7	-19	32	14	·	·
SMILES	TAAR1 agonist	OX1R antag-1	GalR3 antag	CHO parental Ca	TAAR1 antag	OX1R antag-2	GalR3 conf	CNG parental
CN(C)/C=N/c1nc2nccc(-c3cccs3)n2n1	0	-15	13*	-8	-14	31	-1	0
CC1(C)CC(N2CCCC2)=CC(=[N+]2CCCCC2)C1	1	4	37*	2	1	2	6	0
Cc1cccc(-n2ncc3c2CCCC3NC(=O)C2(C(N)=O)CC2)c1C (stereo not drawn)	4	12	114*	21	-19	10	106*	-1
COc1ccc(OC)c2[nH]c(C(=O)N/N=C/c3ccccc3O)cc12	8	-19	-11	-5	0	17	·	·
Cc1ccc(CN2CCN(/N=C/C(Br)=C\c3ccccc3)CC2)cc1	7	-17	-2	-10	-8	38	·	·
CCOC(=O)NC(=O)CSc1nc2ccc(C)cc2[nH]1	5	-11	-4	-3	25	28	·	·
CCCCOc1ccc(C(=O)Nc2ccncc2)cc1	-1	45*	57*	42*	2	61	102*	0
COc1ccc(Cc2c(O)nc(SCC(=O)NC34CC5CC(CC(C5)C3)C4)[nH]c2=O)cc1	-2	-15	-3	-2	-11	-1	4	0
COc1cc2c(cc1OC)/C(=C/C(=O)c1ccc(OC)c([N+](=O)[O-])c1)NCC2	11	·	19*	·	31	·	25*	0
O=C(CNC(=O)c1cccc(Cl)c1)N/N=C/c1cccnc1	0	-8	-5	-2	-8	4	·	·
COc1ccc(-c2cc(C(F)(F)F)nc(S(=O)(=O)CCCC(=O)Nc3cc(C)on3)n2)cc1OC	-1	·	18*	·	-16	·	19*	1
O=C(CSc1ncccn1)N1CCc2ccccc2C1	7	-14	-8	-2	7	19	·	·
CCOc1ccccc1/C=C(\NC(=O)c1ccccc1)C(=O)NCCC(=O)O	1	1	1	-1	14	28	·	·

High-throughput results (PubChem BioAssay)
